Screening data from PubChem BioAssay.
697 NFkB inh = inhibitors of PMA/ionomycin-induced NF-kB reporter, 697 cells, primary screen, B-cell NF-kB inhibitor project, cell-based, luminescence, uHTS; 697 B-cell NF-kB luciferase reporter, 16 h; inhibition, % at 4 µM; 330,000 tested, 0.33% active; AID 435022, 2010; in the data active means inhibition above about 35%
IMP-1 inh-1 = IMP-1 metallo-beta-lactamase inhibitors, primary screen, biochemical, epi-absorbance readout, Pseudomonas aeruginosa enzyme. purified IMP-1, nitrocefin hydrolysis, epi-absorbance fluorescence. inhibition, % at 5.6 µM. 290,000 tested, 0.45% active. AID 1556, 2009;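 active means inhibition above the mean plus 3 SD of all compounds in the same screening run, cut at about 4.5% in these data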
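System – purified recombinant IMP-1 beta-lactamase · Input – IMP-1 dispensed at 0.2 nM · Timing – 15 min preincubation plus 25 min reaction at 25 °C · Signal – Epi-absorbance fluorescence, 480 nm excitation, 530 nm emission · Measure – percent IMP-1 inhibition derived from blank-referenced optical density · Controls – Enzyme-plus-DMSO low control, enzyme-free DMSO high control · Replication – singlicate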
aSyn 5UTR inh = MLPCN primary screen, SNCA 5' untranslated region | alpha-synuclein 5'UTR reporter, inhibitor activity | 300,000 tested, 0.82% active | inhibition, % (tested at 7.5 µM); in the data active means inhibition above about 60%;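 further: H4 neuroglioblastoma cells stably carrying SNCA 5'UTR luciferase fusion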
VIM-2 inhibitor = VIM-2 metallo-beta-lactamase inhibitors, primary screen, biochemical, epi-absorbance readout, Pseudomonas aeruginosa enzyme; purified VIM-2, nitrocefin hydrolysis, epi-absorbance fluorescence; inhibition, % at 5.6 µM; 290,000 tested, 0.89% active; AID 1527, 2009;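 active means inhibition above the mean of all tested compounds plus 3 SD, cutoff set per screening run, cut at about 7.5% in these data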;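 further: red hydrolysis product quenches plate fluorescence so inhibitors raise well fluorescence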
Jurkat NFkB inh = inhibitors of induced NF-kB luciferase reporter, primary screen, TCR NF-kB activation inhibitor project, cell-based, luminescence, uHTS | Jurkat, PMA/ionomycin-induced NF-kB luciferase reporter | inhibition, % at 4 µM | 330,000 tested, 0.53% active | AID 435003, 2010; in the data active means inhibition above about 50%
Mdm2-MdmX inh = inhibitors of human Mdm2-MdmX association, primary screen, cell-based, luminescence, split luciferase, SaOS-2, uHTS | Protein Mdm4 (Homo sapiens) + E3 ubiquitin-protein ligase Mdm2 (Homo sapiens), … | SaOS-2 split-luciferase Mdm2/MdmX complementation | inhibition, % at 8 µM | 330,000 tested, 3% active;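 active means inhibition of at least 50% at 8 µM in the primary screen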
IMP-1 inh-2 = IMP-1 metallo-beta-lactamase inhibitors, confirmation, selectivity assay for selective VIM-2 inhibitor project, biochemical, epi-absorbance readout, triplicate. shares compounds with VIM-2 inhibitor. purified IMP-1, nitrocefin hydrolysis, epi-absorbance fluorescence. inhibition, % at 5.6 µM. 1,300 tested, under 10 active; call rule not given here
VIM-2 FRET ctr = VIM-2 inhibitors in FRET format, confirmation, artefact control for selective VIM-2 inhibitor project, biochemical, epi-absorbance artifact exclusion; shares compounds with VIM-2 inhibitor; purified VIM-2, CCF2 FRET substrate hydrolysis; inhibition, % at 5.6 µM; 1,300 tested, 23% active; AID 1857, 2009;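 active means inhibition above the mean of all tested compounds plus 3 SD, cut at about 19% in these data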
TEM-1 inh = TEM-1 serine beta-lactamase inhibitors, counter-screen for VIM-2 inhibitor project, biochemical, epi-absorbance, HTS. shares compounds with VIM-2 inhibitor. Purified TEM-1, nitrocefin hydrolysis, epi-absorbance fluorescence. inhibition, % at 5.6 µM. 1,300 tested, 3% active. AID 1866, 2009;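 active means inhibition above that campaign's mean inhibition plus 3 SD, cut at about 0.46% in these data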
Target sequence (P62593 whole entry, looked up): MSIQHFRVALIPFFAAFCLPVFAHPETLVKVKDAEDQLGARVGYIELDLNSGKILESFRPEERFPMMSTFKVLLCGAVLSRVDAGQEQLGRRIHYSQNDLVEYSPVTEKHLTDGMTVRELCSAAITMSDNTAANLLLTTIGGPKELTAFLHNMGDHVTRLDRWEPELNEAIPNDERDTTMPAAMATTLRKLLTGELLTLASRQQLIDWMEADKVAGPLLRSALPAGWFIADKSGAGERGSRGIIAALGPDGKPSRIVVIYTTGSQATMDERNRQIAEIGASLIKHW
VIM-2 inh conf = VIM-2 metallo-beta-lactamase inhibitors, confirmation, biochemical, epi-absorbance, hits shared with IMP-1 screen. shares compounds with VIM-2 inhibitor. purified VIM-2, nitrocefin hydrolysis. inhibition, % at 5.6 µM. 1,300 tested, 96% active;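 active means inhibition of the VIM-2 beta-lactamase enzyme above about 11% from the earlier first-round screen, limit read from the data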
Hits are given with their value; - = inactive; ? = inconclusive; . = not tested or not shown. Sampled rows, rich in hits. Any-hit rate of the full collection: about 4.7%.

SMILES | 697 NFkB inh | IMP-1 inh-1 | aSyn 5UTR inh | VIM-2 inhibitor | Jurkat NFkB inh | Mdm2-MdmX inh | IMP-1 inh-2 | VIM-2 FRET ctr | TEM-1 inh | VIM-2 inh conf
COc1cc(/C=C/C(=O)NC(C)(C)C)ccc1OCc1ccccc1 | - | - | ? | - | - | - | . | . | . | .
CS(=O)(=O)N(CC(=O)O)c1cc(C(F)(F)F)ccc1Cl | - | . | . | . | - | - | . | . | . | .
CCn1nc(C(=O)Nc2nc(-c3ccccn3)cs2)c2ccccc2c1=O | - | . | . | . | - | - | . | . | . | .
COc1ccc(NC(=O)c2cnc(SC)nc2)cc1 | - | - | - | - | - | - | . | . | . | .
Cc1ccc(-c2csc3n[nH]c(=S)n23)cc1 | - | - | - | 46 | - | - | - | 70 | - | 57
O=C(NCCc1cn2ccsc2n1)C1CCCCC1 | - | - | - | - | - | - | . | . | . | .
O=C(O)CC/C(=C\c1cc([N+](=O)[O-])ccc1Cl)c1nc2ccccc2s1 | . | - | - | 21 | . | . | - | 49 | - | 34
CCCCCCn1cc(C(=O)O)c(=O)c2cc(F)c(N3CCN(C)CC3)cc21 | - | - | - | 16 | - | - | - | - | - | 19
CC(=O)Cn1cnc2c(sc3nc(C)cc(C)c32)c1=O | - | - | - | 14 | - | - | - | - | - | 17
Cc1c(CCO)c(=O)n2c([nH]c3ccccc32)c1C#N | - | - | - | 21 | - | - | - | - | - | 30
CC(C)OP(=O)(OC(C)C)C(O)c1ccc(N(C)C)cc1 (stereo unspecified) | - | - | - | - | - | - | . | . | . | .
C(=N\Nc1ncnc2sc3c(c12)CCC3)/c1ccncc1 | - | - | - | 34 | - | - | - | - | - | 53
CCCOc1ccc(Cl)cc1/C=C1/C(=O)ON=C1C | - | - | - | - | - | - | . | . | . | .
CS(=O)(=O)N(CC(=O)Nc1ccc(S(=O)(=O)N2CCOCC2)cc1)c1ccccc1Br | - | - | - | - | - | - | . | . | . | .
COc1ccc(Nc2nc(N3CCN(C)CC3)nc3ccccc23)c(OC)c1 | - | - | - | 16 | - | - | - | - | - | 28
CCOCCn1c(=O)c2c(nc3n2CC(C)CN3CCc2ccccc2)n(C)c1=O (stereo unspecified) | - | - | - | - | - | - | . | . | . | .
COc1ccc(-c2csc(N3C(=O)CNC3=S)n2)cc1 | . | - | - | - | . | . | . | . | . | .
O=[N+]([O-])c1ccc(/C=C/c2ccc3cccc(O)c3n2)cc1 | - | - | - | - | - | - | . | . | . | .
CCN(CC)CCOc1ncnc2c1oc1ccccc12 | - | - | - | 15 | - | - | - | - | - | 14
CCOC(=O)CC1C(=O)NCCN1c1nc2ccc(C)cn2c(=O)c1/C=C1\SC(=S)N(CC(C)C)C1=O (stereo unspecified) | - | - | - | - | - | - | . | . | . | .
O=C1c2ccccc2C(=O)c2[nH]cnc21 | . | - | - | - | . | . | . | . | . | .
[O-]c1n[n+](-c2ccc(Cl)cc2)cc2ccccc12 | - | - | - | 19 | - | - | - | - | - | -
O=C1c2ccccc2-c2onc3ccc(N4CCCC4)c1c23 | . | - | - | 14 | . | . | - | - | 2.9 | 25
COc1cccc(OCc2cc(C(=O)N3CCN(c4ccccc4OC)CC3)no2)c1 | - | - | - | - | - | - | . | . | . | .
COc1cccc(-c2sc3ccc(OC)cc3c2-c2ccc(C(N)=O)cc2)c1 | - | . | . | . | - | - | . | . | . | .
SMILES | 697 NFkB inh | IMP-1 inh-1 | aSyn 5UTR inh | VIM-2 inhibitor | Jurkat NFkB inh | Mdm2-MdmX inh | IMP-1 inh-2 | VIM-2 FRET ctr | TEM-1 inh | VIM-2 inh conf
O=C(COC(=O)COc1ccc(Cl)cc1)Nc1ncc(Br)s1 | - | . | . | . | - | - | . | . | . | .
CC(=C/C(=O)O)/C=C/c1ccc([N+](=O)[O-])cc1 | . | - | . | 14 | . | . | - | - | - | -
CC(C)CC(=O)Nc1nnc(S(=O)(=O)N2CCCCCC2)s1 | - | - | - | - | - | - | . | . | . | .
CN(C)c1ccc(/C=N/N(CCC(=O)NC(C)(C)C)C2=NS(=O)(=O)c3ccccc32)cc1 | - | - | - | 20 | - | - | - | - | - | -
O=C(CSc1nnc(-c2ccccn2)n1Cc1ccccc1)Nc1ccc2c(c1)OCO2 | - | - | - | - | - | - | . | . | . | .
COc1ccc(CCn2c(SCCN3CCCCC3)nc3ccccc3c2=O)cc1OC | - | - | - | 75 | - | - | - | - | - | 84
COc1ccc(-n2c(=S)[nH]c3ccccc3c2=S)cc1 | - | - | - | 14 | - | - | - | 27 | - | 19
CCOCc1nnc(NC(=O)c2c(-c3ccccc3)noc2C)s1 | - | - | - | - | - | - | . | . | . | .
Cc1ccc(CSc2ncn(-c3ccccc3)n2)cc1 | - | - | - | - | - | - | . | . | . | .
COc1ccc(C(=O)Nc2ccccc2-c2nnn(CC(=O)NCc3ccco3)n2)cc1 | - | - | - | - | - | - | . | . | . | .
O=C(CSc1ccc(-c2cccnc2)nn1)Nc1ccc(F)c(F)c1 | - | - | - | - | - | - | . | . | . | .
COc1ccc(Nc2c3c(nc4ccccc24)CCC3)c(OC)c1 | - | - | - | 19 | - | - | - | - | - | 22
CCC(=O)N1c2ccc(S(=O)(=O)NCCc3ccc(OC)c(OC)c3)cc2CC1C (stereo unspecified) | - | - | - | - | - | - | . | . | . | .
C(=N\Nc1nc(-c2cccnc2)nc2ccccc12)/c1ccccc1 | - | - | - | - | - | - | . | . | . | .
Cc1ccc(/C(N)=N/OC(=O)c2ccc3c(c2)OCO3)cc1 | - | - | - | - | - | - | . | . | . | .
COc1cc(/C=N/N(CCO)C2=NS(=O)(=O)c3ccccc32)cc(OC)c1OC | - | - | - | 12 | - | - | - | - | - | 21
O=C(NCC(c1cccs1)N1CCOCC1)c1cc(S(=O)(=O)N2CCOCC2)ccc1F (stereo unspecified) | - | . | - | . | - | - | . | . | . | .
COC(=O)c1c(NC(=O)c2ccco2)sc2c1CC(C)(C)NC2(C)C | - | - | - | 13 | - | - | - | - | - | 17
